Target: T1, Renin (Homo sapiens, UniProt P00797)
T1 sequence (P00797 whole entry): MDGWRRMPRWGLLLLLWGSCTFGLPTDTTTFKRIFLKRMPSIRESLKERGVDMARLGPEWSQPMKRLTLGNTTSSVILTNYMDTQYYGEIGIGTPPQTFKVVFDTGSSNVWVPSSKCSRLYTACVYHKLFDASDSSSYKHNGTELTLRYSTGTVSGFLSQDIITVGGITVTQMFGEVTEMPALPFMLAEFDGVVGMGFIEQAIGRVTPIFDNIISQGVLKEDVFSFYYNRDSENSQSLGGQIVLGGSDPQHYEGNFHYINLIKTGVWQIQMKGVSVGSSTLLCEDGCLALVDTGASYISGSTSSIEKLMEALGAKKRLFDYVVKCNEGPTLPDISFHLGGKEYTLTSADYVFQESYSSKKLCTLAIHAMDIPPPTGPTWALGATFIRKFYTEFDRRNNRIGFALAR
Experiment: Inhibitory activity against human renin
Outline: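 It was incubated 2 h at 37 °C with compound added in DMSO. Angiotensin I generated, linear over this period, was corrected for endogenous AI and expressed as percent of DMSO control. IC50 was estimated from semilog plots of three or more concentrations.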

Structure (SMILES)	IC50 [µM]
CC(C)C[C@H](CC(O)[C@H](CC1CCCCC1)NC(=O)OC(C)(C)C)C(=O)N[C@@H](CC(C)C)C(O)CC(=O)N[C@@H](CC(C)C)C(=O)NCc1ccccc1 (stereo not given in full)	3.8
CC(C)C[C@H](NC(=O)CC(O)[C@H](CC(C)C)NC(=O)[C@H](Cc1ccccc1)CC(O)[C@H](CC(C)C)NC(=O)OCc1ccccc1)C(=O)NCc1ccccc1 (stereo not given in full)	8.4
CC(C)C[C@H](NC(=O)CC(O)[C@H](CC(C)C)NC(=O)CCC(=O)[C@H](Cc1ccccc1)NC(=O)OC(C)(C)C)C(=O)NCc1ccccc1 (stereo not given in full)	21
CC(C)C[C@H](CC(O)[C@H](CC(C)C)NC(=O)OCc1ccccc1)C(=O)N[C@@H](CC(C)C)C(O)CC(=O)N[C@@H](CC(C)C)C(=O)NCc1ccccc1 (stereo not given in full)	6.7
CC(C)C[C@H](NC(=O)CC(O)[C@H](CC(C)C)NC(=O)CCC[C@H](Cc1ccccc1)NC(=O)OC(C)(C)C)C(=O)NCc1ccccc1 (stereo not given in full)	23
CC(C)C[C@H](NC(=O)C[C@@H](O)C(CC1CCCCC1)NC(=O)CC1OC1[C@H](Cc1ccccc1)NC(=O)OC(C)(C)C)C(=O)NCc1cccc(CN)c1 (stereo not given in full)	0.32
CC(C)C[C@H](NC(=O)C[C@@H](O)C(CC1CCCCC1)NC(=O)/C=C/C(O)[C@H](Cc1ccccc1)NC(=O)OC(C)(C)C)C(=O)NCc1ccccc1 (stereo not given in full)	0.09
CC(C)C[C@H](NC(=O)CC(O)[C@H](CC(C)C)NC(=O)[C@H](Cc1c[nH]cn1)NC[C@H](Cc1ccccc1)NC(=O)OC(C)(C)C)C(=O)NCc1ccccc1 (stereo not given in full)	3.8
CC(C)C[C@H](NC(=O)CC(O)[C@H](CC(C)C)NC(=O)CC(O)C(O)[C@H](CC1CCCCC1)NC(=O)OC(C)(C)C)C(=O)NCc1ccccc1 (stereo not given in full)	6.5
CC(C)C[C@H](NC(=O)CC(O)[C@H](CC(C)C)NC(=O)CCC(O)[C@H](CC(C)C)NC(=O)OCc1ccccc1)C(=O)NCc1ccccc1 (stereo not given in full)	4
CC(C)C[C@H](NC(=O)CC(O)[C@H](CC(C)C)NC(=O)[C@H](Cc1cnc[nH]1)N(O)C[C@H](Cc1ccccc1)NC(=O)OC(C)(C)C)C(=O)NCc1ccccc1 (stereo not given in full)	6.5
CC(C)C[C@H](NC(=O)CC(O)[C@H](CC(C)C)NC(=O)[C@H](Cc1c[nH]cn1)CC(O)[C@H](Cc1ccccc1)NC(=O)OC(C)(C)C)C(=O)NCc1ccccc1 (stereo not given in full)	0.78
CC(C)CC(=O)N[C@@H](Cc1ccccc1)CS(=O)(=O)[C@@H](Cc1ccccc1)C(=O)N[C@@H](CC(C)C)C(O)CC(=O)N[C@@H](C)C(=O)N[C@@H](CC(C)C)C(O)CC(=O)NCc1ccccc1 (stereo not given in full)	1.5
CC(C)C[C@H](NC(=O)CC(O)[C@H](CC(C)C)NC(=O)[C@H](Cc1ccccc1)NC[C@H](Cc1ccccc1)NC(=O)OC(C)(C)C)C(=O)NCc1ccccc1 (stereo not given in full)	4.2
CC(C)C[C@H](NC(=O)CC(O)[C@H](CC(C)C)NC(=O)C/C=C/[C@H](Cc1ccccc1)NC(=O)OC(C)(C)C)C(=O)NCc1ccccc1 (stereo not given in full)	7
CC(C)C[C@H](NC(=O)C[C@@H](O)C(Cc1ccccc1)NC(=O)C/C=C/[C@H](Cc1ccccc1)NC(=O)OC(C)(C)C)C(=O)NCc1ccccc1 (stereo not given in full)	9.2
CC(C)C[C@H](NC(=O)CC(O)[C@H](CC(C)C)NC(=O)[C@H](Cc1ccccc1)N(O)C[C@H](Cc1ccccc1)NC(=O)OC(C)(C)C)C(=O)NCc1ccccc1 (stereo not given in full)	18
CC(C)C[C@H](NC(=O)CC(O)[C@H](CC(C)C)NC(=O)[C@H](Cc1ccccc1)[S+]([O-])C[C@H](Cc1ccccc1)NC(=O)OC(C)(C)C)C(=O)NCc1ccccc1 (stereo not given in full)	5.4
CC(C)C[C@H](NC(=O)C[C@@H](O)C(Cc1ccccc1)NC(=O)CC1OC1[C@H](Cc1ccccc1)NC(=O)OC(C)(C)C)C(=O)NCc1ccccc1 (stereo not given in full)	4.4
CC(C)CC(=O)N[C@@H](Cc1ccccc1)C1OC1CC(=O)N[C@@H](CC(C)C)C(O)CC(=O)N[C@@H](CC(C)C)C(=O)NCc1ccccc1 (stereo not given in full)	29
CC(C)C[C@H](NC(=O)CC(O)[C@H](CC(C)C)NC(=O)[C@H](Cc1cnc[nH]1)NC[C@H](CC1CCCCC1)NC(=O)OC(C)(C)C)C(=O)NCc1ccccc1 (stereo not given in full)	10
CC(C)CC(=O)N[C@H](CN[C@H](C(=O)N[C@@H](CC(C)C)C(O)CC(=O)N[C@@H](CC(C)C)C(=O)NCc1ccccc1)C(C)C)C(C)C (stereo not given in full)	15

Structure (SMILES)	IC50 [µM]
CC(C)C[C@H](NC(=O)C[C@@H](O)C(CC1CCCCC1)NC(=O)CCC[C@H](Cc1ccccc1)NC(=O)OC(C)(C)C)C(=O)NCc1cccc(CN)c1 (stereo not given in full)	0.63
CC(C)C[C@H](NC(=O)CC(O)[C@H](CC(C)C)NC(=O)/C=C/C(O)[C@H](Cc1ccccc1)NC(=O)OC(C)(C)C)C(=O)NCc1ccccc1 (stereo not given in full)	2.1
CC(C)C[C@H](NC(=O)C[C@@H](O)C(CC1CCCCC1)NC(=O)CC1OC1[C@H](Cc1ccccc1)NC(=O)OC(C)(C)C)C(=O)NCc1ccccc1 (stereo not given in full)	0.53
CC(C)C[C@H](CC(=O)[C@H](CC1CCCCC1)NC(=O)OC(C)(C)C)C(=O)N[C@@H](CC(C)C)C(O)CC(=O)N[C@@H](CC(C)C)C(=O)NCc1ccccc1 (stereo not given in full)	26
CC(C)CC(=O)N[C@H](CSCC(=O)N[C@@H](CC(C)C)C(O)CC(=O)N[C@@H](CC(C)C)C(=O)NCc1ccccc1)Cc1ccccc1 (stereo not given in full)	18
CC(C)C[C@H](NC(=O)CC(O)[C@H](CC(C)C)NC(=O)C(O)C(O)C(O)[C@H](Cc1ccccc1)NC(=O)OC(C)(C)C)C(=O)NCc1ccccc1 (stereo not given in full)	11
CC(C)C[C@H](NC(=O)C[C@@H](O)C(CC1CCCCC1)NC(=O)[C@H](Cc1cnc[nH]1)NC[C@H](Cc1ccccc1)NC(=O)OC(C)(C)C)C(=O)NCc1ccccc1 (stereo not given in full)	0.2
CC(C)C[C@H](NC(=O)C[C@@H](O)C(CC1CCCCC1)NC(=O)CCC(O)[C@H](Cc1ccccc1)NC(=O)OC(C)(C)C)C(=O)NCc1ccccc1 (stereo not given in full)	0.061
CC(C)CC(=O)N[C@H](CS[C@@H](Cc1ccccc1)C(=O)N[C@@H](CC(C)C)C(O)CC(=O)N[C@@H](C)C(=O)N[C@@H](CC(C)C)C(O)CC(=O)NCc1ccccc1)Cc1ccccc1 (stereo not given in full)	7.4
CC(C)C[C@H](NC(=O)CC(O)[C@H](CC(C)C)NC(=O)CC(O)C(O)[C@H](Cc1ccccc1)NC(=O)OC(C)(C)C)C(=O)NCc1ccccc1 (stereo not given in full)	1.4
CC(C)CC(=O)N[C@H](/C=C/CC(=O)N[C@@H](CC(C)C)C(O)CC(=O)N[C@@H](CC(C)C)C(=O)NCc1ccccc1)Cc1ccccc1 (stereo not given in full)	13
CC(C)C[C@H](NC(=O)CC(O)[C@H](CC(C)C)NC(=O)C/C=C\[C@H](Cc1ccccc1)NC(=O)OC(C)(C)C)C(=O)NCc1ccccc1 (stereo not given in full)	> 100
CC(C)CC(=O)N[C@@H](Cc1ccccc1)C[S+]([O-])[C@@H](Cc1ccccc1)C(=O)N[C@@H](CC(C)C)C(O)CC(=O)N[C@@H](C)C(=O)N[C@@H](CC(C)C)C(O)CC(=O)NCc1ccccc1 (stereo not given in full)	2
CC(C)C[C@H](NC(=O)C[C@@H](O)C(CC1CCCCC1)NC(=O)CCC(O)[C@H](Cc1ccccc1)NC(=O)OC(C)(C)C)C(=O)NCc1ccc(CN)cc1 (stereo not given in full)	0.022
CC(C)C[C@H](NC(=O)CC(O)[C@H](CC(C)C)NC(=O)[C@@H](CC(=O)[C@H](Cc1ccccc1)NC(=O)OCc1ccccc1)Cc1ccccc1)C(=O)NCc1ccccc1 (stereo not given in full)	23
CC(C)C[C@H](NC(=O)OCc1ccccc1)C(=O)C[C@@H](Cc1ccccc1)C(=O)N[C@@H](CC(C)C)C(O)CC(=O)N[C@@H](CC(C)C)C(=O)NCc1ccccc1 (stereo not given in full)	11
CC(C)C[C@H](NC(=O)CC(O)[C@H](CC(C)C)NC(=O)[C@H](Cc1ccccc1)CC(O)[C@H](Cc1ccccc1)NC(=O)OCc1ccccc1)C(=O)NCc1ccccc1 (stereo not given in full)	3.7
CC(C)C[C@H](NC(=O)C[C@@H](O)C(CC1CCCCC1)NC(=O)C/C=C/[C@H](Cc1ccccc1)NC(=O)OC(C)(C)C)C(=O)NCc1ccccc1 (stereo not given in full)	1.3
CC(C)C[C@H](NC(=O)C[C@@H](O)C(CC1CCCCC1)NC(=O)/C=C/C(O)[C@H](Cc1ccccc1)NC(=O)OC(C)(C)C)C(=O)NCc1ccc(CNC(=O)OCc2ccccc2)cc1 (stereo not given in full)	0.47
CC(C)C[C@H](NC(=O)[C@H](C)NC(=O)CC(O)[C@H](CC(C)C)NC(=O)[C@H](Cc1ccccc1)[S+]([O-])C[C@H](Cc1ccccc1)NC(=O)OC(C)(C)C)C(O)CC(=O)NCc1ccccc1 (stereo not given in full)	5.6
CC(C)C[C@H](NC(=O)CC(O)[C@H](CC(C)C)NC(=O)CC1OC1[C@H](Cc1ccccc1)NC(=O)OC(C)(C)C)C(=O)NCc1ccccc1 (stereo in doubt; 32)	1.2
CC(C)C[C@H](NC(=O)CC(O)[C@H](CC(C)C)NC(=O)CC1OC1[C@H](Cc1ccccc1)NC(=O)OC(C)(C)C)C(=O)NCc1ccccc1 (stereo in doubt; 37)	> 100

Target: Renin (monkey)
Experiment: The compound was tested in vitro for inhibitory activity against Renin in monkey plasma

IC50 [µM]	Structure (SMILES)
1.1	CC(C)C[C@H](NC(=O)CC(O)[C@H](CC(C)C)NC(=O)CNC(=O)[C@H](Cc1ccccc1)NC(=O)OC(C)(C)C)C(=O)NCc1ccccc1 (stereo not given in full)

Reference: ChEMBL document CHEMBL1124705, “Renin inhibitors containing isosteric replacements of the amide bond connecting the P3 and P2 sites” (J Med Chem, 1990)
